From ChEMBL document CHEMBL1137688, “Design, synthesis and antibacterial activity of novel actinonin derivatives containing benzimidazole heterocycles” (2009)
Converted amounts (≈) assume the structure as drawn.

What was measured:
Format in all cases: functional
Micrococcus luteus = experiment: Antimicrobial activity against Sarcina lutea CMCC 28001 after 24 hrs by broth microdilution method; details: CMCC 28001, 24 h
Method in brief: (§1)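 Broth microdilution in Mueller-Hinton broth. Compounds tested across a doubling-dilution series, with cefoperazone as the positive control. Plates incubated 24 h at 37 °C. MIC taken as the lowest concentration showing no visible bacterial growth.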

Klebsiella pneumoniae = experiment: Antimicrobial activity against Klebsiella pneumoniae CMCC 46117 after 24 hrs by broth microdilution method; details: CMCC 46117, 24 h; method in brief: as §1
Staphylococcus aureus = experiment: Antimicrobial activity against Staphylococcus aureus CMCC 26112 after 24 hrs by broth microdilution method; details: CMCC 26112, 24 h; method in brief: as §1

Compound | MIC (Micrococcus luteus) [µg/mL] | MIC (Klebsiella pneumoniae) [µg/mL] | MIC (Staphylococcus aureus) [µg/mL]
CCCC[C@H](CC(=O)NO)C(=O)N[C@H](c1nc2cc(C(=O)N3CCCCC3)ccc2[nH]1)C(C)C | > 64 | 8 (≈ 17 µM) | > 64
CCCC[C@H](CC(=O)NO)C(=O)N[C@H](c1nc2cc(C(=O)N3CCOCC3)ccc2[nH]1)C(C)C | 16 (≈ 33.8 µM) | 8 (≈ 16.9 µM) | 16 (≈ 33.8 µM)
CCCC[C@H](CC(=O)NO)C(=O)N[C@H](c1nc2cc(C(=O)Nc3ccc(OC)cc3)ccc2[nH]1)C(C)C | 16 (≈ 31.4 µM) | 16 (≈ 31.4 µM) | 32 (≈ 62.8 µM)
CCCC[C@H](CC(=O)NO)C(=O)N[C@H](c1nc2cc(C(=O)NC3CCCCC3)ccc2[nH]1)C(C)C | 64 (≈ 132 µM) | 32 (≈ 65.9 µM) | 64 (≈ 132 µM)

The next molecules have a lower MIC (Micrococcus luteus) than those just listed; values first:

MIC (Micrococcus luteus) [µg/mL] | MIC (Klebsiella pneumoniae) [µg/mL] | MIC (Staphylococcus aureus) [µg/mL] | Compound
4 (≈ 11.1 µM) | 0.5 (≈ 1.39 µM) | 2 (≈ 5.55 µM) | CCCC[C@H](CC(=O)NO)C(=O)N[C@H](c1nc2ccccc2[nH]1)C(C)C
8 (≈ 21.4 µM) | 4 (≈ 10.7 µM) | 8 (≈ 21.4 µM) | CCCC[C@H](CC(=O)NO)C(=O)N[C@H](c1nc2cc(C)ccc2[nH]1)C(C)C
8 (≈ 20.5 µM) | 8 (≈ 20.5 µM) | 8 (≈ 20.5 µM) | CCCC[C@H](CC(=O)NO)C(=O)N[C@H](c1nc2cc(OC)ccc2[nH]1)C(C)C
0.25 (≈ 0.387 µM) | 0.25 (≈ 0.387 µM) | 0.25 (≈ 0.387 µM) | CCN1CCN(C(=O)N[C@@H](C(=O)N[C@@H]2C(=O)N3C(C(=O)O)=C(CSc4nnnn4C)CS[C@H]23)c2ccc(O)cc2)C(=O)C1=O [CEFOPERAZONE]
